From ChEMBL document CHEMBL1145813, “Synthesis and evaluation of 11C-labeled 6-substituted 2-arylbenzothiazoles as amyloid imaging agents” (J Med Chem, 2003)

Experiments:
[1] = Percent injected dose per gram of compound to Swiss-Webster mice brain was measured after 30 min of intravenous injection; assay type: functional, Mus musculus
Procedure, shortened: (§1)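 Female Swiss-Webster mice (23–35 g) received 0.37–3.7 MBq of high specific activity (>7.4 GBq/μmol) 11C-labeled derivative by lateral tail vein, in ≤0.10 mL of 93% isotonic saline/7% ethanol. Mice were killed at 2 or 30 min, and whole brain minus cerebellum was gamma-counted and decay-corrected against injectate standards. %ID/g was multiplied by body weight (kg). The 2 min/30 min ratio was taken from these values.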

[2] = Percent injected dose per gram of compound to Swiss-Webster mice brain was measured after 2 min of intravenous injection; assay type: functional, Mus musculus; procedure, shortened: as §1
[3] = Ratio of percent injected dose per gram of compound to Swiss-Webster mice brain after 2 min and 30 min of intravenous injection; assay type: functional; procedure, shortened: as §1
[4] = Apparent lipophilicity was determined
[5] = molecular target: Amyloid-beta precursor protein (Homo sapiens, UniProt P05067); test: Binding affinity for Amyloid beta 1-40 aggregates in competition with [N-methyl-3H] BTA-1.
Sequence of Amyloid-beta precursor protein (P05067 whole entry): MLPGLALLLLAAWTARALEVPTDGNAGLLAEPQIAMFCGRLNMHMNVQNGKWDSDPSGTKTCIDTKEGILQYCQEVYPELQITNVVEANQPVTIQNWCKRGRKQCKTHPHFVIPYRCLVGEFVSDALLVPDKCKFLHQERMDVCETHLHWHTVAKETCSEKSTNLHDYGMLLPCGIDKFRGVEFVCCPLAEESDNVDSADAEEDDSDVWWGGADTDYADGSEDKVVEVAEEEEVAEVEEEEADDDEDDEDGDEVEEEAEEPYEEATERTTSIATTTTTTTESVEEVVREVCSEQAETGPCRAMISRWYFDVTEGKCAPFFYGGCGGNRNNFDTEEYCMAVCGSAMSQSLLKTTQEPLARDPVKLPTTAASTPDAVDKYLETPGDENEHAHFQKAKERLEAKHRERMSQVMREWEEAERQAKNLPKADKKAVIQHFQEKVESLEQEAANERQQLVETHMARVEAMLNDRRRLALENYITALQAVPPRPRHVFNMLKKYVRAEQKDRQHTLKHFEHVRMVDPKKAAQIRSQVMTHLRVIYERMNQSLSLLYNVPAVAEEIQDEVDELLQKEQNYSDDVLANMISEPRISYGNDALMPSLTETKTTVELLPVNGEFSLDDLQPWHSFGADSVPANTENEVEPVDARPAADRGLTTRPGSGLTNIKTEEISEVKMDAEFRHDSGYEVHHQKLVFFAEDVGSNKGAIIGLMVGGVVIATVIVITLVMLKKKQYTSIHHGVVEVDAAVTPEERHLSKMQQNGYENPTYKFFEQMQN

Row | Structure (SMILES) | ID [1] [%] | ID [2] [%] | Ratio [3] | chromatographic logD [4] | Ki [5] [nM]
1 | CN(C)c1ccc(-c2nc3ccc(C#N)cc3s2)cc1 | 0.097 | 0.24 | 2.5 | 3.2 | 11
2 | CNc1ccc(-c2nc3ccc(O)cc3s2)cc1 [PITTSBURGH COMPOUND B UNLABELLED] | 0.018 | 0.21 | – | – | –
3 | CNc1ccc(-c2nc3ccc(C#N)cc3s2)cc1 | 0.063 | 0.32 | 5 | 2.5 | 8.6
4 | Cc1ccc2nc(-c3ccc(N(C)C)cc3)sc2c1 | 0.15 | 0.078 | 0.52 | 3.8 | 64
5 | Nc1ccc(-c2nc3ccccc3s2)cc1 | – | – | – | 2 | 37
6 | Cc1ccc2nc(-c3ccc(N)cc3)sc2c1 | – | – | – | 2.4 | 9.5
7 | COc1ccc2nc(-c3ccc(N)cc3)sc2c1 | 0.084 | 0.32 | 3.8 | 1.9 | 7
8 | Nc1ccc(-c2nc3ccc(O)cc3s2)cc1 | – | – | – | – | 46
9 | CN(C)c1ccc(-c2nc3ccc(O)cc3s2)cc1 | 0.1 | 0.32 | 3 | 2 | 4.4
10 | CN(C)c1ccc(-c2nc3ccc(Br)cc3s2)cc1 | 0.11 | 0.054 | 0.49 | 4.4 | 2.9
11 | CNc1ccc(-c2nc3ccc(OC)cc3s2)cc1 | 0.1 | 0.33 | 3.2 | 2.6 | 4.9
12 | CNc1ccc(-c2nc3ccccc3s2)cc1 | 0.057 | 0.43 | – | 2.7 | –
13 | Nc1ccc(-c2nc3ccc(Br)cc3s2)cc1 | – | – | – | 2.9 | 7.2
14 | CN(C)c1ccc(-c2nc3ccccc3s2)cc1 | 0.078 | 0.19 | 2.5 | 3.4 | 4
15 | CNc1ccc(-c2nc3ccc(C)cc3s2)cc1 | 0.083 | 0.22 | – | 3.1 | –
16 | COc1ccc2nc(-c3ccc(N(C)C)cc3)sc2c1 | 0.14 | 0.16 | 1.1 | 3.3 | 1.9
17 | N#Cc1ccc2nc(-c3ccc(N)cc3)sc2c1 | – | – | – | 1.8 | 64
18 | CNc1ccc(-c2nc3ccc(Br)cc3s2)cc1 | 0.12 | 0.12 | 1 | 3.6 | 1.7
